# IMP-1 inhibitor – blocks Pseudomonas aeruginosa IMP-1 metallo-beta-lactamase | purified IMP-1, nitrocefin hydrolysis, epi-absorbance fluorescence | inhibition, % at 5.6 µM | hit rate 0.45% among 290,000 | AID 1556;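 active = inhibition above the mean plus 3 SD of all compounds in the same screening run, cut at about 4.5% in these data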;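 also: 0% = IMP-1 with DMSO and 100% = DMSO wells lacking enzyme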
#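 System – purified recombinant IMP-1 beta-lactamase · Input – IMP-1 dispensed at 0.2 nM · Timing – 15 min preincubation plus 25 min reaction at 25 °C · Signal – Epi-absorbance fluorescence, 480 nm excitation, 530 nm emission · Measure – percent IMP-1 inhibition derived from blank-referenced optical density · Controls – Enzyme-plus-DMSO low control, enzyme-free DMSO high control · Replication – singlicate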
# CRFBP-R2 block – antagonists of CRF-binding protein/CRF-R2 receptor complex. inhibition, % at 11.8 µM. HEK293 CRF-R2/CRF-BP, CRF-induced calcium fluorescence. hit rate 0.59% among 350,000. AID 588475;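 active = inhibition of the ligand-induced calcium signal above about 50% at the single tested concentration, limit read from the data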
# CRFBP-R2 agonist – agonists of human CRF-binding protein/CRF-R2 receptor complex. hit rate 0.46% among 350,000. activation, % at 13.2 µM. HEK293 CRF-R2/CRF-BP, calcium dye fluorescence (FLIPR); percent of saturating CRF peptide response;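 active = activation of at least 50%, plus an integration ratio under a set limit after plate pattern correction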;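 also: plate controls were neutral control wells without compound for no effect and CRF at EC100 for full effect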
# TRPML3 ag – activates the human TRPML3 channel | Q8TDD5 | HEK293 TRPML3-YFP, Fluo-8 calcium fluorescence; 100% = the carbachol control signal | activation, % at 3 µM | hit rate 0.29% among 220,000;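 active = activation above its plate's cutoff, the mean activation of the plate's test wells plus 3 SD, cut at about 12% in these data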;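 also: 0% = DMSO only wells and 100% = carbachol wells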
# Target sequence (Q8TDD5 whole entry, looked up): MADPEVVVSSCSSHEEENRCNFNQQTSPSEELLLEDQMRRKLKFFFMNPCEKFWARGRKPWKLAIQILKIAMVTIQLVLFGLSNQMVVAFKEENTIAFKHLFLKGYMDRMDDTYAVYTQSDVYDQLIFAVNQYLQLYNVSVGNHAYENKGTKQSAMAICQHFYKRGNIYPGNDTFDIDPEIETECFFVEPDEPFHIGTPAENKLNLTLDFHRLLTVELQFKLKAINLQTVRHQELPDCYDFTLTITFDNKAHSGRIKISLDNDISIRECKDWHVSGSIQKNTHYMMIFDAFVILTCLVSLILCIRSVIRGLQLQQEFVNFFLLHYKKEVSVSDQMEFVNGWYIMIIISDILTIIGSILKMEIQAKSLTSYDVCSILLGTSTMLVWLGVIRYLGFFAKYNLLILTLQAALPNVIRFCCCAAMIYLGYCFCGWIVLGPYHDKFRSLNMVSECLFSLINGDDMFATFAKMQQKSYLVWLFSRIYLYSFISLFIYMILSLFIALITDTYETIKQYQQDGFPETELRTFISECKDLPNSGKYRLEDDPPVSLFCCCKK
#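 Test system: HEK293 cells stably carrying human TRPML3-YFP; Doses: single dose, 3 µM final nominal compound, 0.3% DMSO final; Schedule: dye loading 1 h 37 °C then 30 min ambient, 125 s read; Technique: Fluo-8 calcium fluorescence; Benchmarks: high control carbachol 87 µM, low control DMSO.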
# zfTRPN1 agonist – activates the zebrafish TRPN1 channel; HEK293 zebrafish TRPN1-YFP, Fluo-8 calcium fluorescence; 100% = response to 87 µM carbachol; AID 1424; activation, % at 3 µM; hit rate 0.18% among 220,000;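 active = activation above its plate's cutoff, the mean activation of test wells on that plate plus 3 SD, cut at about 19% in these data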;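 also: 0% = DMSO alone and 100% = 87 µM carbachol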
#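 Material – zebrafish TRPN1-YFP in HEK293 cells · Doses – 3 µM single point · Schedule – dye 1 h 37 °C plus 30 min RT · Signal – Fluo-8 calcium fluorescence, excitation 470-495 nm, emission 515-575 nm · Read-out – % activation versus carbachol response · Control set – carbachol high, DMSO low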
# VIM-2 inhibitor – inhibitors of Pseudomonas aeruginosa VIM-2 metallo-beta-lactamase; inhibition, % at 5.6 µM; purified VIM-2, nitrocefin hydrolysis, epi-absorbance fluorescence; hit rate 0.89% among 290,000;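 active = inhibition above the mean of all tested compounds plus 3 SD, cutoff set per screening run, cut at about 7.5% in these data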;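 also: red hydrolysis product quenches plate fluorescence so inhibitors raise well fluorescence; 0% = enzyme with DMSO and 100% = DMSO without enzyme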
# Active calls of the source: *; nt = no result shown. Rows were chosen to be rich in hits. Some 2.1% of all compounds tested hit in one or more screens of this group.
SMILES,IMP-1 inhibitor,CRFBP-R2 block,CRFBP-R2 agonist,TRPML3 ag,zfTRPN1 agonist,VIM-2 inhibitor
COc1ccc(CCn2c(C(C)C)nc3c(c(=O)c4ccccc4n3C)c2=O)cc1,-3,50,115*,0,-2,-4
CC(C)Cc1cc(C(C)(C)C)ccc1OC(=S)N(C)C,-4,-4,0,nt,nt,-2
Cc1cccc(N(C(=O)c2nsc(Cl)c2Cl)C(C(=O)NC2CCCC2)c2ccc(O)cc2)c1C (centres undefined),0,91*,-4,-1,-3,-1
CCC(C)NCCOc1ccccc1C (centres undefined),28*,-14,0,0,0,-3
O=C(O)c1ccc(N/N=C/c2ccc(-c3cccc(Cl)c3)o2)cc1,-1,17,-1,0,0,-2
COc1cccc(CN2CC(C(=O)NCc3ccc(Cl)s3)CCC2=O)c1 (centres undefined),-4,63*,1,nt,nt,-3
O=C1CSC(=S)N1/N=C/c1cccc(C(F)(F)F)c1,8.9*,16,-1,nt,nt,-2
COc1ccccc1NS(=O)(=O)c1ccc(N/N=C/c2c(C)nn(-c3ccccc3)c2N2CCCC2)c([N+](=O)[O-])c1,-1,56*,-2,0,-1,-2
CSc1ccccc1NC(=O)CO/N=C(\C)c1cc2ccccc2o1,-1,34,-3,0,-1,-3
COCCCn1c(-c2ccccc2Cl)n[nH]c1=S,-1,15,-3,1,-1,10*
COc1ccc(NC(=O)COC(=O)C2CC2)c(OC)c1,nt,0,-1,nt,nt,nt
O=C(O)c1cc2c(cc1Br)OCCCO2,0,-8,4,0,19*,1
O=C(Nc1ccc(Oc2cccnc2)cc1)c1ccccc1Cl,-4,3,1,0,1,-4
CC(C)Nc1nc(Oc2ccc(=O)n(-c3ccccc3)n2)nc(N(C)C)n1,-2,2,1,-1,1,-1
O=C(Nc1ccccc1C(=O)N1CCOCC1)c1ccncc1,0,102*,-5,0,0,2
COc1cc(NC(=O)c2ccc3c(c2)C(=O)N(CCC(C)C)C3=O)c(C(=O)O)cc1OC,1,51*,10,nt,nt,2
Cc1[nH]c2ccccc2c1C(=O)CSC(=S)N1CCN(C)CC1,0,-27,0,1,2,12*
CC(=O)Nc1ccc2c(CN3C(=O)NC(C)(c4ccc(C)cc4)C3=O)cc(=O)oc2c1 (centres undefined),-2,-26,2,0,1,-1
CC(Oc1cc2oc(=O)c3c(c2cc1Cl)CCC3)C(=O)NCc1cccnc1 (centres undefined),-3,-5,0,nt,nt,11*
O=C(Nc1ccc(CN2CCOCC2)cc1)c1ccc(Cl)cc1,-3,-1,1,nt,nt,-2
CCN1/C(=C\C(=S)Nc2ccccc2)Sc2ccccc21,-2,-13,-1,0,0,0
Cc1ccsc1CN(C)C(=O)c1ccc(Oc2ccccc2)cc1,-6,-11,1,nt,nt,-4
Cc1nc2sccn2c(=O)c1S(=O)(=O)Nc1cccc(Cl)c1C,-2,-25,57*,nt,nt,0
COc1ccc2c(c1)Cc1sc(NC(C)=O)nc1-2,11*,-14,-4,0,0,3
COc1ccc(CNC(=O)C2(c3ccc(Cl)cc3)CC2)cc1,-3,61*,1,-1,0,-1
SMILES,IMP-1 inhibitor,CRFBP-R2 block,CRFBP-R2 agonist,TRPML3 ag,zfTRPN1 agonist,VIM-2 inhibitor
O=C(COc1ccccc1Cc1ccccc1)NCCCN1CCOCC1,-4,-16,10,1,2,-3
O=C(Nc1ccccc1)Nc1ncc([N+](=O)[O-])s1,-5,23,33,17*,22*,-4
Nc1ccccc1SC1CC(=O)N(c2ccc3c(c2)OCO3)C1=O (centres undefined),-3,84*,-1,0,0,-2
O=C(N/N=C/c1ccc2c(c1)OCO2)c1ccc2c(c1)OCCO2,-3,4,-3,1,1,-3
CCCCc1nc2sc3c(=O)[nH]c(=S)[nH]c3c2c2c1CCC2,nt,0,1,nt,nt,nt
N#C/C(=N/Nc1ccc([N+](=O)[O-])cc1)C(=N)N1CCCCC1,-5,25,0,0,-1,-2
CCOC(=O)c1sc(NC(=O)CSc2n[nH]c(-c3ccncc3)n2)c(C#N)c1C,-1,70*,-5,2,9,-4
CSc1ccc(CCNC(=O)CCc2nnc3ccc(N4CCC5(CC4)OCCO5)nn23)cc1,0,3,-1,nt,nt,0
C(=Cc1nc2ccccc2o1)c1ccc2c(c1)OCO2,nt,-7,6,nt,nt,nt
CCn1cc(C(=O)Nc2ncccc2O)c(=O)c2cc(F)c(N3CCN(C(=O)c4ccco4)CC3)cc21,8.0*,7,0,nt,nt,1
CCCn1c2ccccc2c2nnc(SCC(=O)Nc3ncccn3)nc21,0,11,-3,1,1,2
CC(C)CN1C(=O)/C(=C/c2c(N3CCc4ccccc4C3)nc3ccccn3c2=O)SC1=S,-2,nt,nt,2,7,-2
NC(=O)COC(=O)c1cccc2c1-c1ccccc1C2=O,-4,-22,-1,1,1,7.9*
Cc1cc([N+](=O)[O-])c2c(c1C)C1C=CCC1C(c1ccccn1)N2 (centres undefined),5.9*,nt,nt,0,-3,1
COc1ccc(C(=O)NC(=S)NNC(=O)c2cccc(C)c2)cc1,nt,0,131*,nt,nt,nt
COc1ccc(N=Cc2c(OC)ccc3ccccc23)cc1,nt,-2,-1,nt,nt,nt
CCCn1nc(C(=O)Nc2cc(S(=O)(=O)Nc3ccc(OC)cc3)ccc2O)c2ccccc2c1=O,nt,54*,-1,nt,nt,nt
CCOC(=O)c1oc2ccc(Br)cc2c1NC(=O)CN1CCN(C)CC1,4,-1,0,1,1,9.8*
O=Cc1cc(N=Nc2cccc(C(=O)O)c2)ccc1O,13*,1,-1,0,-1,-4
CC(CCC(=O)NN)C1CCC2C3CCC4CC(O)CCC4(C)C3CCC12C (centres undefined),nt,-20,0,nt,nt,nt
CC(C)(C)OC(=O)N1CCC(NC(=O)c2nc[nH]c2C(=O)N2CCN(c3ccccc3)CC2)CC1,nt,-4,-1,nt,nt,nt
CCOc1ccc(NC(=O)C(C)NC(=O)c2ccccc2Cl)cc1S(=O)(=O)N1CCCC1 (centres undefined),nt,-4,2,nt,nt,nt
CN(C)/C=N/c1nccc(-c2cccs2)n1,-1,3,54*,1,1,1
N#CC(c1nc2ccccc2nc1OCCO)S(=O)(=O)c1ccccc1 (centres undefined),-2,10,-4,0,1,0
Cc1nc(SCc2nc3ccccc3[nH]2)c2oc3ccc(Br)cc3c2n1,nt,13,0,nt,nt,nt

# Assay outcomes as filed in PubChem.
